Calls of active or inactive are those of the source. The rule behind the calls is not given here.
Tests used:
[1] = Inhibition of CpxA in Escherichia coli harboring lacZ reporter gene assessed as activation of CpxR incubated for 5 hrs by beta-galactosidase assay
How it was run: (§1)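 Read-out is a CpxR-responsive lacZ reporter in a modified E. coli strain, measured as beta-galactosidase activity. Where potency is given it is an EC50. Values are mean ± SEM of at least three separate experiments, each run in triplicate. Compounds showing cytotoxicity or general stress-response activation were not scored.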

Escherichia coli [2] = assay: Inhibition of CpxA phosphatase activity in Escherichia coli assessed as increase in the ratio of CpxR-P to CpxR at 10 uM incubated for 5 hrs by densitometric method
How it was run: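 Wild-type and ΔcpxA E. coli were grown in medium with 0.4% glucose, with 0 or 10 μM compound. CpxR phosphorylation was resolved by Phos-Tag gel and Western blot. His6CpxR incubated with 0 or 20 mM acetyl phosphate served as a marker. The CpxR-P:CpxR ratio was quantified by densitometry, as average and standard deviation of 5 independent experiments.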

[3] = Drug uptake in Escherichia coli BW25113 harboring tolC deletion mutant at 16 to 128 ug/ml incubated for 1 to 40 mins by UHPLC-Q/TOF analysis; type: ADME
How it was run: (§2)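 Isogenic E. coli strains: wild-type efflux or TolC-deficient (efflux-deficient), each with or without an arabinose-induced large outer-membrane pore (hyperporinated). Cells were incubated with increasing compound concentrations. Intracellular accumulation was measured by mass spectrometry after 1 and 40 min.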

[4] = Drug uptake in Escherichia coli BW25113 at 16 to 128 ug/ml incubated for 1 to 40 mins by UHPLC-Q/TOF analysis; type: ADME; how it was run: as §2
Escherichia coli [5] = assay: Inhibition of CpxA in Escherichia coli harboring lacZ reporter gene assessed as activation of CpxR up to 80 uM incubated for 5 hrs by beta-galactosidase assay; how it was run: as §1
[6] = Drug uptake in Escherichia coli BW25113 attTn7::mini-Tn7T-Kmrr-araC-ParaBAD-fhuAdeltaCdelta4L at 16 to 128 ug/ml incubated for 1 to 40 mins by UHPLC-Q/TOF analysis; type: ADME; how it was run: as §2
[7] = Drug uptake in Escherichia coli BW25113 deltatolCygiBCattTn7::mini-Tn7T-Kmr-araC-ParaBAD-fhuAdeltaCdelta4L at 16 to 128 ug/ml incubated for 1 to 40 mins by UHPLC-Q/TOF analysis; type: ADME; how it was run: as §2

| SMILES | EC50 ([1]; read-out: EC50) [µM] | further results |
| --- | --- | --- |
| O=[N+]([O-])c1ccc2[nH]c3c(c2c1)CCCC3 | > 160 |  |
| N[C@@H]1CCCc2c1[nH]c1ccc(F)cc21 | 3.5 | inhibition (Escherichia coli [2]): Active |
| CC(N)c1cc2cc(Br)ccc2[nH]1 (stereo not given) | 44.2 |  |
| N[C@H]1CCCc2c1[nH]c1ccc(F)cc21 | > 100 |  |
| N[C@@H]1CCCc2c1[nH]c1cc(F)c(F)cc21 | 1.1 |  |
| NCc1cc2cc(F)ccc2[nH]1 | 79.5 |  |
| Fc1ccc2[nH]c3c(c2c1)CCCC3 |  | Drug uptake [3]: Not Active; Drug uptake [4]: Active |
| OC1CCCc2c1[nH]c1ccccc21 (stereo not given) | > 100 |  |
| CC(C)[C@@H](N)C(=O)Nc1ccc(F)c(F)c1 |  | inhibition (Escherichia coli [5]): inactive |
| CC(C)[C@@H](N)C(=O)Nc1ccc(F)cc1 |  | inhibition (Escherichia coli [5]): inactive |
| CCC(C)[C@@H](N)C(=O)Nc1ccc(F)cc1 (stereo not given in full) |  | inhibition (Escherichia coli [5]): inactive |
| C[C@@H](N)C(=O)Nc1ccc(F)c(F)c1 |  | inhibition (Escherichia coli [5]): inactive |
| C[C@@H](N)C(=O)Nc1ccc(F)cc1 |  | inhibition (Escherichia coli [5]): inactive |
| N[C@H](Cc1ccccc1)C(=O)Nc1ccc(F)cc1 |  | inhibition (Escherichia coli [5]): inactive |
| NC1CCCc2c1[nH]c1ccc(Cl)cc21 (racemic) | 10.9 |  |
| NC1CCCc2c1[nH]c1cc(C(F)(F)F)ccc21 (racemic) |  | EC50 [1]: Nd(Toxic) |
| Cc1ccc2[nH]c3c(c2c1)CCCC3N (racemic) | 34.1 |  |

| SMILES | EC50 ([1]; read-out: EC50) [µM] | further results |
| --- | --- | --- |
| NC1CCCc2c1[nH]c1ccc(C(=O)O)cc21 (racemic) | > 100 |  |
| NC1CCCc2c1[nH]c1ccc(Br)cc21 (racemic) |  | EC50 [1]: Nd(Toxic) |
| COc1ccc2[nH]c3c(c2c1)CCCC3N (racemic) | > 100 |  |
| COC(=O)c1ccc2[nH]c3c(c2c1)CCCC3N (racemic) | > 100 |  |
| NC1CCCc2c1[nH]c1ccc(S(N)(=O)=O)cc21 (racemic) | > 100 |  |
| NC1CCCc2c1[nH]c1c(F)cccc21 (racemic) | 56.8 |  |
| NC1CCCc2c1[nH]c1cccc(C(F)(F)F)c21 (racemic) | > 100 |  |
| NC1CCCc2c1[nH]c1c(C(F)(F)F)cccc21 (racemic) | > 100 |  |
| NC1CCCc2c1[nH]c1cc(F)c(F)cc21 (racemic) | 2.7 |  |
| NC1CCCc2c1[nH]c1ccc(F)cc21 (racemic) | 7.7 | Drug uptake [6]: Active; Drug uptake [3]: Active; Drug uptake [7]: Active; Drug uptake [4]: Active |
| NC1CCCc2c1[nH]c1cccc(F)c21 (racemic) | 65.9 |  |
| NC1CCCc2c1[nH]c1cc(F)ccc21 (racemic) | 11.9 |  |
| NC1CCCc2c1[nH]c1ccc([N+](=O)[O-])cc21 (racemic) | 24.8 | inhibition (Escherichia coli [2]): Active |
| NC1CCCc2c1[nH]c1ccc(C(F)(F)F)cc21 (racemic) | 23.1 |  |
| N#Cc1ccc2[nH]c3c(c2c1)CCCC3N (racemic) | > 100 |  |
| NC1CCCc2c1[nH]c1ccccc21 (racemic) | 30.2 |  |
